# In ChEMBL document CHEMBL4689842, “EUbOPEN Chemogenomics Library wave 1” (2021):
# System: U2OS
# Experiment: Multiplex assay against U2OS
# Type: toxicity, cell-based
# Settings: human
# Method in brief: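 Cells were classed with CellPathfinder machine-learning gating, first as Hoechst high-intensity objects or normal cells, then (normal cells) as healthy, pyknosed or fragmented nuclei, and finally (pyknosed cells) as mitotic or apoptotic. Staining of live cells at seeding used Hoechst33342, BioTracker Green Microtubule Cytoskeleton Dye, MitoTracker Red and Annexin V Alexa Fluor 680, with imaging on a CQ1 microscope at 37°C and 5% CO2 after compound addition. Tubulin, mitochondrial-mass and membrane-permeability phenotypes are per cents of healthy-nucleus cells.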
# [1] = 12 h, 1 µM, compound concentration 1 uM, replicate 1
# [2] = 12 h, 1 µM, compound concentration 1 uM, replicate 2
# [3] = 12 h, 10 µM, compound concentration 10 uM, replicate 1
# [4] = 12 h, 10 µM, compound concentration 10 uM, replicate 2
# [5] = 24 h, 1 µM, compound concentration 1 uM, replicate 1
# [6] = 24 h, 1 µM, compound concentration 1 uM, replicate 2
# [7] = 24 h, 10 µM, compound concentration 10 uM, replicate 1
# [8] = 24 h, 10 µM, compound concentration 10 uM, replicate 2
# [9] = 48 h, 1 µM, compound concentration 1 uM, replicate 1
# [10] = 48 h, 1 µM, compound concentration 1 uM, replicate 2
# [11] = 48 h, 10 µM, compound concentration 10 uM, replicate 1
# [12] = 48 h, 10 µM, compound concentration 10 uM, replicate 2
smiles,measurement,setting,value
CCCCCNC(=N)N/N=C/c1c[nH]c2ccc(OC)cc12.O=C(O)/C=C\C(=O)O [TEGASEROD MALEATE],Population Apoptotic (%),[1],66%
same,Population Fragmented Nuclei (%),[1],12%
same,Population Healthy Nuclei (%),[1],75%
same,Population Hoechst High Intensity Objects (%),[1],8%
same,Population Membrane Permeable-Phenotype (%),[1],4%
same,Population Mitochondria Different-Phenotype (%),[1],16%
same,Population Mitotic Cells (%),[1],33%
same,Population Normal (%),[1],91%
same,Population Pyknosed Nuclei (%),[1],11%
same,Population Tubulin-Different-Phenotype (%),[1],10%
same,Total Cell Count,[1],73
same,Population Apoptotic (%),[2],20%
same,Population Healthy Nuclei (%),[2],79%
same,Population Hoechst High Intensity Objects (%),[2],3%
same,Population Mitochondria Different-Phenotype (%),[2],22%
same,Population Mitotic Cells (%),[2],80%
same,Population Normal (%),[2],96%
same,Population Pyknosed Nuclei (%),[2],8%
same,Population Tubulin-Different-Phenotype (%),[2],14%
same,Total Cell Count,[2],74
same,Population Apoptotic (%),[3],92%
same,Population Fragmented Nuclei (%),[3],36%
same,Population Healthy Nuclei (%),[3],0%
same,Population Hoechst High Intensity Objects (%),[3],12%
same,Population Membrane Permeable-Phenotype (%),[3],100%
same,Population Mitochondria Different-Phenotype (%),[3],100%
same,Population Mitotic Cells (%),[3],7%
same,Population Normal (%),[3],87%
same,Population Pyknosed Nuclei (%),[3],62%
same,Population Tubulin-Different-Phenotype (%),[3],100%
same,Total Cell Count,[3],167
same,Population Apoptotic (%),[4],100%
same,Population Fragmented Nuclei (%),[4],22%
same,Population Healthy Nuclei (%),[4],3%
same,Population Hoechst High Intensity Objects (%),[4],35%
same,Population Mitotic Cells (%),[4],0%
same,Population Normal (%),[4],64%
same,Population Pyknosed Nuclei (%),[4],73%
same,Total Cell Count,[4],64
same,Population Apoptotic (%),[5],47%
same,Population Fragmented Nuclei (%),[5],9%
same,Population Healthy Nuclei (%),[5],78%
same,Population Hoechst High Intensity Objects (%),[5],4%
same,Population Membrane Permeable-Phenotype (%),[5],6%
same,Population Mitochondria Different-Phenotype (%),[5],13%
same,Population Mitotic Cells (%),[5],52%
same,Population Normal (%),[5],95%
same,Population Pyknosed Nuclei (%),[5],12%
same,Population Tubulin-Different-Phenotype (%),[5],13%
same,Total Cell Count,[5],88
same,Population Apoptotic (%),[6],87%
same,Population Fragmented Nuclei (%),[6],10%
same,Population Healthy Nuclei (%),[6],77%
same,Population Hoechst High Intensity Objects (%),[6],5%
same,Population Membrane Permeable-Phenotype (%),[6],5%
same,Population Mitochondria Different-Phenotype (%),[6],21%
same,Population Mitotic Cells (%),[6],12%
same,Population Normal (%),[6],94%
same,Population Tubulin-Different-Phenotype (%),[6],7%
same,Total Cell Count,[6],89
same,Population Apoptotic (%),[7],85%
same,Population Fragmented Nuclei (%),[7],42%
same,Population Healthy Nuclei (%),[7],1%
same,Population Hoechst High Intensity Objects (%),[7],16%
same,Population Membrane Permeable-Phenotype (%),[7],100%
same,Population Mitochondria Different-Phenotype (%),[7],100%
same,Population Mitotic Cells (%),[7],14%
same,Population Normal (%),[7],83%
same,Population Pyknosed Nuclei (%),[7],56%
same,Population Tubulin-Different-Phenotype (%),[7],100%
same,Total Cell Count,[7],180
same,Population Apoptotic (%),[8],100%
same,Population Fragmented Nuclei (%),[8],44%
same,Population Healthy Nuclei (%),[8],26%
same,Population Hoechst High Intensity Objects (%),[8],39%
same,Population Mitotic Cells (%),[8],0%
same,Population Normal (%),[8],60%
same,Population Pyknosed Nuclei (%),[8],28%
same,Total Cell Count,[8],70
same,Population Apoptotic (%),[9],44%
same,Population Fragmented Nuclei (%),[9],7%
same,Population Healthy Nuclei (%),[9],85%
same,Population Hoechst High Intensity Objects (%),[9],3%
same,Population Membrane Permeable-Phenotype (%),[9],2%
same,Population Mitochondria Different-Phenotype (%),[9],11%
same,Population Mitotic Cells (%),[9],55%
same,Population Normal (%),[9],96%
same,Population Pyknosed Nuclei (%),[9],7%
same,Population Tubulin-Different-Phenotype (%),[9],7%
same,Total Cell Count,[9],112
same,Population Apoptotic (%),[10],35%
same,Population Fragmented Nuclei (%),[10],10%
same,Population Healthy Nuclei (%),[10],75%
same,Population Hoechst High Intensity Objects (%),[10],1%
same,Population Membrane Permeable-Phenotype (%),[10],6%
same,Population Mitochondria Different-Phenotype (%),[10],17%
same,Population Mitotic Cells (%),[10],64%
same,Population Normal (%),[10],98%
same,Population Pyknosed Nuclei (%),[10],13%
same,Population Tubulin-Different-Phenotype (%),[10],10%
same,Total Cell Count,[10],110
same,Population Apoptotic (%),[11],91%
same,Population Fragmented Nuclei (%),[11],50%
same,Population Healthy Nuclei (%),[11],1%
same,Population Hoechst High Intensity Objects (%),[11],14%
same,Population Membrane Permeable-Phenotype (%),[11],100%
same,Population Mitochondria Different-Phenotype (%),[11],100%
same,Population Mitotic Cells (%),[11],8%
same,Population Normal (%),[11],85%
same,Population Pyknosed Nuclei (%),[11],48%
same,Population Tubulin-Different-Phenotype (%),[11],100%
same,Total Cell Count,[11],260
same,Population Apoptotic (%),[12],100%
same,Population Fragmented Nuclei (%),[12],64%
same,Population Healthy Nuclei (%),[12],24%
same,Population Hoechst High Intensity Objects (%),[12],39%
same,Population Membrane Permeable-Phenotype (%),[12],90%
same,Population Mitochondria Different-Phenotype (%),[12],90%
same,Population Mitotic Cells (%),[12],0%
same,Population Normal (%),[12],60%
same,Population Pyknosed Nuclei (%),[12],11%
same,Population Tubulin-Different-Phenotype (%),[12],90%
same,Total Cell Count,[12],103
